This test deals with HeLa cells. The test is described as follows: Radiolabel pulse-chase of cellular protein breakdown. The format is cell-based, human. The conditions noted are these: 35S-Met/35S-Cys label, 4 hr chase. Put shortly: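 Cellular proteins were metabolically labeled with ³⁵S-Met and ³⁵S-Cys, then chased in unlabeled ("cold") medium. During the chase, cells were left untreated or given DMSO, test compound, or the proteasome inhibitor MG132 as a reference. Compounds were tested at more than one concentration to follow degradation across doses. Bars show mean values.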

Structures are written as SMILES. Peptide text beside a SMILES is read from it. * marks the point of attachment. Cbz = O=C(OCc1ccccc1)*

`CC(C)C[C@@H](C=O)NC(=O)[C@H](CC(C)C)NC(=O)[C@H](CC(C)C)NC(=O)OCc1ccccc1` [MG132] (Cbz-Leu-Leu-Leu-aldehyde): the cellular protein breakdown entry was “inhibit”.
